How the values were obtained:
Format in all cases: functional
Streptococcus pneumoniae [1] = experiment: Antimicrobial activity against Streptococcus pneumoniae 11 by time-kill analysis
How it was run: (§1)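 Time-kill in cation-adjusted Mueller-Hinton broth with 5% lysed horse blood; inocula 5 × 105 to 5 × 10^6 CFU/ml; drugs at MIC, 2× and 4× MIC; 35°C shaking water bath; viable counts at 0, 3, 6, 12, 24 h. Bactericidal = ≥3 log10 CFU/ml (99.9%) drop from original inoculum; 90%/99%/99.9% killing scored per strain.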

Streptococcus pneumoniae [2] = experiment: Antimicrobial activity against Streptococcus pneumoniae isolate 3791 by agar dilution method
How it was run: (§2)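 Agar dilution MIC on Mueller-Hinton agar with 5% sheep blood, inocula 10^4 CFU/spot; amoxicillin-clavulanate combined 1:2; S. pneumoniae ATCC 49619 quality control each run.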

Streptococcus pneumoniae [3] = experiment: Antimicrobial activity against Streptococcus pneumoniae 5 by time-kill analysis
How it was run: as §1, with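 “12 and” for “12,”, “if” for “=”, “reduction” for “drop”, “90% and 99%” for “90%/99%/99.9%”, “also scored.” for “scored per strain.”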

Streptococcus pneumoniae [4] = experiment: Antimicrobial activity against Streptococcus pneumoniae 7 by time-kill analysis; how it was run: as §1
Streptococcus pneumoniae [5] = experiment: Antimicrobial activity against Streptococcus pneumoniae 4 by time-kill analysis; how it was run: as §1
Streptococcus pneumoniae [6] = experiment: Antimicrobial activity against Streptococcus pneumoniae isolate 3681 by agar dilution method; how it was run: as §2
Streptococcus pneumoniae [7] = experiment: Antimicrobial activity against Streptococcus pneumoniae isolate 1564 by agar dilution method
Streptococcus pneumoniae [8] = experiment: Antimicrobial activity against Streptococcus pneumoniae isolate 24 by agar dilution method
Streptococcus pneumoniae [9] = experiment: Antimicrobial activity against Streptococcus pneumoniae isolate 37 by agar dilution method; how it was run: as §2
Streptococcus pneumoniae [10] = experiment: Antimicrobial activity against Streptococcus pneumoniae isolate 1146 by agar dilution method; how it was run: as §2
Streptococcus pneumoniae [11] = experiment: Antimicrobial activity against Streptococcus pneumoniae isolate 1147 by agar dilution method; how it was run: as §2
Streptococcus pneumoniae [12] = experiment: Antimicrobial activity against Streptococcus pneumoniae 1 by time-kill analysis
How it was run: as §1, with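 “12 and” for “12,”, “if” for “=”, “reduction” for “drop”, “90% and 99%” for “90%/99%/99.9%”, “also scored.” for “scored per strain.”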

Streptococcus pneumoniae [13] = experiment: Antimicrobial activity against Streptococcus pneumoniae isolate 1055 by agar dilution method
Streptococcus pneumoniae [14] = experiment: Antimicrobial activity against Streptococcus pneumoniae isolate 2880 by agar dilution method; how it was run: as §2
Streptococcus pneumoniae [15] = experiment: Antimicrobial activity against Streptococcus pneumoniae isolate 2688 by agar dilution method; how it was run: as §2
Streptococcus pneumoniae [16] = experiment: Antimicrobial activity against Streptococcus pneumoniae isolate 4755 by agar dilution method; how it was run: as §2
Streptococcus pneumoniae [17] = experiment: Antimicrobial activity against Streptococcus pneumoniae isolate 3455 by agar dilution method
Streptococcus pneumoniae [18] = experiment: Antimicrobial activity against Streptococcus pneumoniae isolate 2874 by agar dilution method; how it was run: as §2
Streptococcus pneumoniae [19] = experiment: Antimicrobial activity against Streptococcus pneumoniae isolate 3260 by agar dilution method
Streptococcus pneumoniae [20] = experiment: Antimicrobial activity against Streptococcus pneumoniae isolate 3481 by agar dilution method; how it was run: as §2
Streptococcus pneumoniae [21] = experiment: Antimicrobial activity against Streptococcus pneumoniae isolate 2617 by agar dilution method; how it was run: as §2
Streptococcus pneumoniae [22] = experiment: Antimicrobial activity against Streptococcus pneumoniae isolate 3263 by agar dilution method
Streptococcus pneumoniae [23] = experiment: Antimicrobial activity against Streptococcus pneumoniae isolate 3412 by agar dilution method; how it was run: as §2
Streptococcus pneumoniae [24] = experiment: Antimicrobial activity against Streptococcus pneumoniae 10 by time-kill analysis; how it was run: as §1
Streptococcus pneumoniae [25] = experiment: Antimicrobial activity against Streptococcus pneumoniae 9 by time-kill analysis
How it was run: as §1, with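 “12 and” for “12,”, “if” for “=”, “reduction” for “drop”, “90% and 99%” for “90%/99%/99.9%”, “also scored.” for “scored per strain.”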

Streptococcus pneumoniae [26] = experiment: Antimicrobial activity against Streptococcus pneumoniae isolate 3587 by agar dilution method
Streptococcus pneumoniae [27] = experiment: Antimicrobial activity against Streptococcus pneumoniae isolate 1397 by agar dilution method; how it was run: as §2
Streptococcus pneumoniae [28] = experiment: Antimicrobial activity against penicillin-intermediate Streptococcus pneumoniae by agar dilution method
Streptococcus pneumoniae [29] = experiment: Antimicrobial activity against Streptococcus pneumoniae isolate 1394 by agar dilution method
Streptococcus pneumoniae [30] = experiment: Antimicrobial activity against Streptococcus pneumoniae isolate 3458 by agar dilution method
Streptococcus pneumoniae [31] = experiment: Antimicrobial activity against Streptococcus pneumoniae 8 by time-kill analysis; how it was run: as §1
Streptococcus pneumoniae [32] = experiment: Antimicrobial activity against Streptococcus pneumoniae isolate 3282 by agar dilution method
Streptococcus pneumoniae [33] = experiment: Antimicrobial activity against Streptococcus pneumoniae isolate 1424 by agar dilution method; how it was run: as §2
Streptococcus pneumoniae [34] = experiment: Antimicrobial activity against Streptococcus pneumoniae 6 by time-kill analysis; how it was run: as §1
Streptococcus pneumoniae [35] = experiment: Antimicrobial activity against Streptococcus pneumoniae isolate 3275 by agar dilution method; how it was run: as §2
Streptococcus pneumoniae [36] = experiment: Antimicrobial activity against penicillin-resistant Streptococcus pneumoniae by agar dilution method; how it was run: as §2
Streptococcus pneumoniae [37] = experiment: Antimicrobial activity against Streptococcus pneumoniae isolate 2686 by agar dilution method; how it was run: as §2
Streptococcus pneumoniae [38] = experiment: Antimicrobial activity against Streptococcus pneumoniae 2 by time-kill analysis; how it was run: as §1
Streptococcus pneumoniae [39] = experiment: Antimicrobial activity against Streptococcus pneumoniae isolate 1384 by agar dilution method; how it was run: as §2
Streptococcus pneumoniae [40] = experiment: Antimicrobial activity against Streptococcus pneumoniae isolate 33 by agar dilution method; how it was run: as §2
Streptococcus pneumoniae [41] = experiment: Antimicrobial activity against Streptococcus pneumoniae 12 by time-kill analysis; how it was run: as §1
Streptococcus pneumoniae [42] = experiment: Antimicrobial activity against Streptococcus pneumoniae isolate 4747 by agar dilution method; how it was run: as §2
Streptococcus pneumoniae [43] = experiment: Antimicrobial activity against penicillin-susceptible Streptococcus pneumoniae by agar dilution method
Streptococcus pneumoniae [44] = experiment: Antimicrobial activity against Streptococcus pneumoniae isolate 3374 by agar dilution method; how it was run: as §2
Streptococcus pneumoniae [45] = experiment: Antimicrobial activity against Streptococcus pneumoniae isolate 3346 by agar dilution method
Streptococcus pneumoniae [46] = experiment: Antimicrobial activity against Streptococcus pneumoniae 3 by time-kill analysis; how it was run: as §1

O=C(O)c1cn(C2CC2)c2cc(N3CCNCC3)c(F)cc2c1=O [CIPROFLOXACIN]
32 µg/mL: MIC (Streptococcus pneumoniae [10]) | MIC (Streptococcus pneumoniae [11]) | MIC (Streptococcus pneumoniae [13])
16 µg/mL: MIC (Streptococcus pneumoniae [5])
> 32 µg/mL: MIC (Streptococcus pneumoniae [12])
1 µg/mL: MIC (Streptococcus pneumoniae [1]) | MIC (Streptococcus pneumoniae [2]) | MIC (Streptococcus pneumoniae [3]) | MIC (Streptococcus pneumoniae [4]) | MIC (Streptococcus pneumoniae [6]) | MIC (Streptococcus pneumoniae [7]) | MIC (Streptococcus pneumoniae [8]) | MIC (Streptococcus pneumoniae [9]) | MIC (Streptococcus pneumoniae [14]) | MIC (Streptococcus pneumoniae [15])

C=CC1=C(C(=O)O)N2C(=O)[C@@H](NC(=O)/C(=N\O)c3csc(N)n3)[C@H]2SC1 [CEFDINIR]
2 µg/mL: MIC (Streptococcus pneumoniae [35])
0.25 µg/mL: MIC (Streptococcus pneumoniae [24])
0.12 µg/mL: MIC (Streptococcus pneumoniae [12])
1 µg/mL: MIC (Streptococcus pneumoniae [25]) | MIC (Streptococcus pneumoniae [34])
0.06 µg/mL: MIC (Streptococcus pneumoniae [38]) | MIC50 (Streptococcus pneumoniae [43])
16 µg/mL: MIC (Streptococcus pneumoniae [5]) | MIC (Streptococcus pneumoniae [31]) | MIC (Streptococcus pneumoniae [15])
8 µg/mL: MIC (Streptococcus pneumoniae [17]) | MIC (Streptococcus pneumoniae [2]) | MIC (Streptococcus pneumoniae [3]) | MIC (Streptococcus pneumoniae [18]) | MIC (Streptococcus pneumoniae [19]) | MIC (Streptococcus pneumoniae [22]) | MIC (Streptococcus pneumoniae [6]) | MIC (Streptococcus pneumoniae [26]) | MIC (Streptococcus pneumoniae [29]) | MIC (Streptococcus pneumoniae [30]) | MIC (Streptococcus pneumoniae [32]) | MIC (Streptococcus pneumoniae [33]) | MIC50 (Streptococcus pneumoniae [36]) | MIC90 (Streptococcus pneumoniae [36]) | MIC (Streptococcus pneumoniae [37]) | MIC (Streptococcus pneumoniae [39]) | MIC (Streptococcus pneumoniae [40]) | MIC (Streptococcus pneumoniae [10]) | MIC (Streptococcus pneumoniae [11]) | MIC (Streptococcus pneumoniae [13]) | MIC (Streptococcus pneumoniae [45])
4 µg/mL: MIC (Streptococcus pneumoniae [16]) | MIC (Streptococcus pneumoniae [1]) | MIC (Streptococcus pneumoniae [20]) | MIC (Streptococcus pneumoniae [21]) | MIC (Streptococcus pneumoniae [4]) | MIC (Streptococcus pneumoniae [23]) | MIC (Streptococcus pneumoniae [27]) | MIC90 (Streptococcus pneumoniae [28]) | MIC (Streptococcus pneumoniae [8]) | MIC (Streptococcus pneumoniae [9]) | MIC (Streptococcus pneumoniae [41]) | MIC (Streptococcus pneumoniae [42]) | MIC (Streptococcus pneumoniae [14]) | MIC (Streptococcus pneumoniae [44])
0.125 µg/mL: MIC90 (Streptococcus pneumoniae [43])
0.5 µg/mL: MIC50 (Streptococcus pneumoniae [28]) | MIC (Streptococcus pneumoniae [46])
32 µg/mL: MIC (Streptococcus pneumoniae [7])

Source: ChEMBL document CHEMBL1649446, “Comparative antipneumococcal activities of sulopenem and other drugs” (2009)
